What was measured:
[1] = system: NCI-H522; experiment: Growth inhibition of human NCI-H522 cells assessed as cell growth at 10 uM after 48 hrs by sulforhodamine B assay; assay type: functional; conditions: NCI-H522, 48 h, read-out: Activity
Outline: (§1)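 NCI 60-cell-line panel screen (nine cancer types). Compounds added at single concentration 10^-5 M, cultures incubated 48 h; growth inhibition percentages reported.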

[2] = system: U-251; experiment: Growth inhibition of human U251 cells assessed as cell growth at 10 uM after 48 hrs by sulforhodamine B assay; assay type: functional; conditions: U-251, 48 h, read-out: Activity
Outline: (§2)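 NCI 60-cell-line panel from nine tumour types (leukaemia, lung, colon, CNS, melanoma, ovarian, renal, prostate, breast). Each compound was added at one single concentration, and cultures were incubated for 48 h. Results are reported as percent growth inhibition.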

[3] = system: SF-268; experiment: Growth inhibition of human SF268 cells assessed as cell growth at 10 uM after 48 hrs by sulforhodamine B assay; assay type: functional; conditions: SF-268, 48 h, read-out: Activity; outline: as §1
[4] = system: UACC-62; experiment: Growth inhibition of human UACC62 cells assessed as cell growth at 10 uM after 48 hrs by sulforhodamine B assay; assay type: functional; conditions: UACC-62, 48 h, read-out: Activity; outline: as §2
[5] = system: KM12; experiment: Growth inhibition of human KM12 cells assessed as cell growth at 10 uM after 48 hrs by sulforhodamine B assay; assay type: functional; conditions: KM12, 48 h, read-out: Activity; outline: as §1
[6] = system: HL-60; experiment: Cytotoxicity in human HL60 cells assessed as reduction in cell viability incubated for 48 hrs by MTT assay; assay type: functional, cell-based; conditions: HL-60, 48 h
Outline: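 HepG2 and HL60 (ATCC) grown in DMEM with 10% FBS, 2 mM L-glutamine, penicillin/streptomycin, amphotericin B at 37 °C, 5% CO2. Samples dissolved in DMSO, diluted thousandfold in assay. Cells seeded in serum-free medium, treated with serial concentrations 48 h; MTT 4 h, formazan dissolved in acidified isopropanol, A570. Triplicates averaged; viability relative to untreated/vehicle control.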

[7] = system: MCF7; experiment: Growth inhibition of human MCF7 cells assessed as cell growth at 10 uM after 48 hrs by sulforhodamine B assay; assay type: functional; conditions: MCF7, 48 h, read-out: Activity; outline: as §1
[8] = system: LOX IMVI; experiment: Growth inhibition of human LOXIMVI cells assessed as cell growth at 10 uM after 48 hrs by sulforhodamine B assay; assay type: functional; conditions: read-out: Activity; outline: as §1
[9] = system: OVCAR-8; experiment: Growth inhibition of human OVCAR8 cells assessed as cell growth at 10 uM after 48 hrs by sulforhodamine B assay; assay type: functional; conditions: OVCAR-8, 48 h, read-out: Activity; outline: as §1
[10] = system: COLO 205; experiment: Growth inhibition of human COLO205 cells assessed as cell growth at 10 uM after 48 hrs by sulforhodamine B assay; assay type: functional; conditions: COLO 205, 48 h, read-out: Activity; outline: as §1
[11] = system: NCI-H226; experiment: Growth inhibition of human NCI-H226 cells assessed as cell growth at 10 uM after 48 hrs by sulforhodamine B assay; assay type: functional; conditions: NCI-H226, 48 h, read-out: Activity; outline: as §1
[12] = system: SK-MEL-5; experiment: Growth inhibition of human SK-MEL-5 cells assessed as cell growth at 10 uM after 48 hrs by sulforhodamine B assay; assay type: functional; conditions: SK-MEL-5, 48 h, read-out: Activity; outline: as §1
[13] = system: SF-295; experiment: Growth inhibition of human SF295 cells assessed as cell growth at 10 uM after 48 hrs by sulforhodamine B assay; assay type: functional; conditions: SF-295, 48 h, read-out: Activity; outline: as §1
[14] = system: HCC 2998; experiment: Growth inhibition of human HCC2998 cells assessed as cell growth at 10 uM after 48 hrs by sulforhodamine B assay; assay type: functional; conditions: HCC 2998, 48 h, read-out: Activity; outline: as §1
[15] = system: SK-MEL-28; experiment: Growth inhibition of human SK-MEL-28 cells assessed as cell growth at 10 uM after 48 hrs by sulforhodamine B assay; assay type: functional; conditions: SK-MEL-28, 48 h, read-out: Activity; outline: as §1
[16] = system: SW-620; experiment: Growth inhibition of human SW620 cells assessed as cell growth at 10 uM after 48 hrs by sulforhodamine B assay; assay type: functional; conditions: SW-620, 48 h, read-out: Activity; outline: as §2
[17] = system: M14; experiment: Growth inhibition of human M14 cells assessed as cell growth at 10 uM after 48 hrs by sulforhodamine B assay; assay type: functional; conditions: M14, 48 h, read-out: Activity; outline: as §1
[18] = system: UACC-257; experiment: Growth inhibition of human UACC257 cells assessed as cell growth at 10 uM after 48 hrs by sulforhodamine B assay; assay type: functional; conditions: UACC-257, 48 h, read-out: Activity; outline: as §2
[19] = system: SF-539; experiment: Growth inhibition of human SF539 cells assessed as cell growth at 10 uM after 48 hrs by sulforhodamine B assay; assay type: functional; conditions: SF-539, 48 h, read-out: Activity; outline: as §1
[20] = system: CAKI-1; experiment: Growth inhibition of human CAKI-1 cells assessed as cell growth at 10 uM after 48 hrs by sulforhodamine B assay; assay type: functional; conditions: CAKI-1, 48 h, read-out: Activity; outline: as §1
[21] = system: OVCAR-4; experiment: Growth inhibition of human OVCAR4 cells assessed as cell growth at 10 uM after 48 hrs by sulforhodamine B assay; assay type: functional; conditions: OVCAR-4, 48 h, read-out: Activity; outline: as §1
[22] = system: SK-MEL-2; experiment: Growth inhibition of human SK-MEL-2 cells assessed as cell growth at 10 uM after 48 hrs by sulforhodamine B assay; assay type: functional; conditions: SK-MEL-2, 48 h, read-out: Activity; outline: as §1
[23] = system: NCI-H322M; experiment: Growth inhibition of human NCI-H322M cells assessed as cell growth at 10 uM after 48 hrs by sulforhodamine B assay; assay type: functional; conditions: read-out: Activity; outline: as §1
[24] = system: 786-0; experiment: Growth inhibition of human 786-0 cells assessed as cell growth at 10 uM after 48 hrs by sulforhodamine B assay; assay type: functional; conditions: 786-0, 48 h, read-out: Activity; outline: as §1
[25] = system: SN12C; experiment: Growth inhibition of human SN12C cells assessed as cell growth at 10 uM after 48 hrs by sulforhodamine B assay; assay type: functional; conditions: read-out: Activity; outline: as §2
[26] = system: HOP-92; experiment: Growth inhibition of human HOP92 cells assessed as cell growth at 10 uM after 48 hrs by sulforhodamine B assay; assay type: functional; conditions: HOP-92, 48 h, read-out: Activity; outline: as §1
[27] = system: T47D; experiment: Growth inhibition of human T47D cells assessed as cell growth at 10 uM after 48 hrs by sulforhodamine B assay; assay type: functional; conditions: read-out: Activity; outline: as §2
[28] = system: TK-10; experiment: Growth inhibition of human TK10 cells assessed as cell growth at 10 uM after 48 hrs by sulforhodamine B assay; assay type: functional; conditions: TK-10, 48 h, read-out: Activity; outline: as §2
[29] = system: PC-3; experiment: Growth inhibition of human PC3 cells assessed as cell growth at 10 uM after 48 hrs by sulforhodamine B assay; assay type: functional; conditions: PC-3, 48 h, read-out: Activity; outline: as §1
[30] = system: K562; experiment: Growth inhibition of human K562 cells assessed as cell growth at 10 uM after 48 hrs by sulforhodamine B assay; assay type: functional; conditions: K562, 48 h, read-out: Activity; outline: as §1

SMILES: CCOc1ccc(-n2nc(C(=O)Nc3ccc(F)c(F)c3F)nc2-c2cc(OC)c(OC)c(OC)c2)cc1
- growth at 10 µM [1]: 71.5%
- growth at 10 µM [2]: 98.2%
- growth at 10 µM [3]: 82.3%
- growth at 10 µM [4]: 89.7%
- growth at 10 µM [5]: 96%
- IC50 [6]: 10.9 µM
- growth at 10 µM [7]: 79.5%
- growth at 10 µM [8]: 94%
- growth at 10 µM [9]: 93.4%
- growth at 10 µM [10]: 90%
- growth at 10 µM [11]: 91.2%
- growth at 10 µM [12]: 87%
- growth at 10 µM [13]: 93%
- growth at 10 µM [14]: 94.6%
- growth at 10 µM [15]: 86.7%
- growth at 10 µM [16]: 103%
- growth at 10 µM [17]: 93.9%
- growth at 10 µM [18]: 101%
- growth at 10 µM [19]: 87.9%
- growth at 10 µM [20]: 60.5%
- growth at 10 µM [21]: 78.8%
- growth at 10 µM [22]: 84.1%
- growth at 10 µM [23]: 69.5%
- growth at 10 µM [24]: 79.6%
- growth at 10 µM [25]: 86.5%
- growth at 10 µM [26]: 84.9%
- growth at 10 µM [27]: 65.7%
- growth at 10 µM [28]: 101%
- growth at 10 µM [29]: 71.6%
- growth at 10 µM [30]: 90.7%

SMILES: CCOc1ccc(-n2nc(C(=O)Nc3ccccc3OC)nc2-c2cc(OC)c(OC)c(OC)c2)cc1
- growth at 10 µM [1]: 69.2%
- growth at 10 µM [2]: 94%
- growth at 10 µM [3]: 89.2%
- growth at 10 µM [4]: 85.2%
- growth at 10 µM [5]: 96.2%
- growth at 10 µM [7]: 77.4%
- growth at 10 µM [8]: 92.2%
- growth at 10 µM [9]: 90.3%
- growth at 10 µM [10]: 78.7%
- growth at 10 µM [11]: 82.3%
- growth at 10 µM [12]: 73.8%
- growth at 10 µM [13]: 84.8%
- growth at 10 µM [14]: 99.7%
- growth at 10 µM [15]: 78.3%
- growth at 10 µM [16]: 100%
- growth at 10 µM [17]: 92.8%
- growth at 10 µM [18]: 97.9%
- growth at 10 µM [19]: 85.7%
- growth at 10 µM [20]: 66.7%
- growth at 10 µM [21]: 72.9%
- growth at 10 µM [22]: 81.9%
- growth at 10 µM [23]: 77.4%
- growth at 10 µM [24]: 79.1%
- growth at 10 µM [25]: 83.1%
- growth at 10 µM [26]: 86.8%
- growth at 10 µM [27]: 50.2%
- growth at 10 µM [28]: 89.2%
- growth at 10 µM [29]: 65.5%
- growth at 10 µM [30]: 79.6%

SMILES: COc1cccc(-n2nc(C(=O)NCc3ccccc3OC)nc2-c2cc(OC)c(OC)c(OC)c2)c1
- growth at 10 µM [1]: 60.5%
- growth at 10 µM [2]: 97.1%
- growth at 10 µM [3]: 95.5%
- growth at 10 µM [4]: 97.4%
- growth at 10 µM [5]: 95.6%
- IC50 [6]: > 100 µM
- growth at 10 µM [7]: 98.7%
- growth at 10 µM [8]: 95.9%
- growth at 10 µM [9]: 103%
- growth at 10 µM [10]: 101%
- growth at 10 µM [11]: 96.8%
- growth at 10 µM [12]: 107%
- growth at 10 µM [13]: 95.1%
- growth at 10 µM [14]: 92.1%
- growth at 10 µM [15]: 115%
- growth at 10 µM [16]: 111%
- growth at 10 µM [17]: 99.8%
- growth at 10 µM [19]: 96.5%
- growth at 10 µM [21]: 90.8%
- growth at 10 µM [22]: 77.8%
- growth at 10 µM [23]: 94.3%
- growth at 10 µM [24]: 94%
- growth at 10 µM [25]: 94.8%
- growth at 10 µM [26]: 108%
- growth at 10 µM [27]: 75.8%
- growth at 10 µM [28]: 81%
- growth at 10 µM [29]: 104%
- growth at 10 µM [30]: 122%

SMILES: COc1cccc(-n2nc(C(=O)NCc3ccccc3C)nc2-c2cc(OC)c(OC)c(OC)c2)c1
- growth at 10 µM [1]: 60.8%
- growth at 10 µM [2]: 85%
- growth at 10 µM [3]: 85.8%
- growth at 10 µM [4]: 72.5%
- growth at 10 µM [5]: 82%
- IC50 [6]: 89.4 µM
- growth at 10 µM [7]: 82.1%
- growth at 10 µM [8]: 78.7%
- growth at 10 µM [9]: 87.3%
- growth at 10 µM [10]: 84.3%
- growth at 10 µM [11]: 87.9%
- growth at 10 µM [12]: 86.8%
- growth at 10 µM [13]: 76.1%
- growth at 10 µM [14]: 96%
- growth at 10 µM [15]: 107%
- growth at 10 µM [16]: 102%
- growth at 10 µM [17]: 86.7%
- growth at 10 µM [19]: 87.7%
- growth at 10 µM [21]: 81.6%
- growth at 10 µM [22]: 78.1%
- growth at 10 µM [23]: 87.5%
- growth at 10 µM [24]: 76%
- growth at 10 µM [25]: 91.7%
- growth at 10 µM [26]: 81.8%
- growth at 10 µM [27]: 56.4%
- growth at 10 µM [28]: 73.2%
- growth at 10 µM [29]: 83.2%
- growth at 10 µM [30]: 90.8%

— ChEMBL document CHEMBL4138126, “Synthesis, antiproliferative, anti-tubulin activity, and docking study of new 1,2,4-triazoles as potential combretastatin analogues” (Eur J Med Chem, 2017)
